ChEMBL document CHEMBL3992538, “Hybrids of thienopyrimidinones and thiouracils as anti-tubercular agents: SAR and docking studies” (Eur J Med Chem, 2017)
≈ marks a conversion by molar mass, not a printed value.

Key:
[1] = Selectivity index, ratio of GI50 for human PANC1 cells to MIC for active stage of Mycobacterium tuberculosis H37Ra ATCC 25177 infected in human THP1 cells; format: toxicity, cell-based; settings: PANC-1 cells, read-out: Selectivity Index
Outline: (§1)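 Selectivity index is the cytotoxic GI50 against the named human cell line divided by the antimycobacterial value. Activity counted as specific when SI >10.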

[2] = Selectivity index, ratio of GI50 for human HeLa cells to MIC for dormant stage of Mycobacterium tuberculosis H37Ra ATCC 25177; format: toxicity, cell-based; settings: read-out: Selectivity Index; outline: as §1
[3] = Cytotoxicity against human HeLa cells assessed as growth inhibition by MTT assay; format: cell-based
Outline: (§2)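 MTT assay in duplicate on THP-1 leukaemia, A549 lung adenocarcinoma, PANC-1 pancreatic adenocarcinoma and HeLa cervical carcinoma cells, all obtained from ECCC.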

[4] = Selectivity index, ratio of GI50 for human A549 cells to MIC for dormant stage of Mycobacterium tuberculosis H37Ra ATCC 25177 infected in human THP1 cells; format: toxicity, cell-based; settings: read-out: Selectivity Index; outline: as §1
[5] = system: Mycobacterium tuberculosis; experiment: Antitubercular activity against active stage of Mycobacterium tuberculosis H37Ra ATCC 25177 infected in human THP1 cells after 8 days by nitrate reductase assay; format: functional; settings: H37Ra ATCC 25177, 192 h
Outline: (§3)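 Ex vivo test of H37Ra in THP-1 cells by nitrate reductase assay, absorbance read at 540 nm. Active stage incubated 8 days and dormant stage 12 days. H37Ra (ATCC 25177) grown in M. pheli medium to OD 1.0 and subcultured once from -70°C stock.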

[6] = Cytotoxicity against human PANC1 cells assessed as growth inhibition by MTT assay; format: cell-based; settings: PANC-1 cells; outline: as §2
[7] = system: Mycobacterium tuberculosis; experiment: Antitubercular activity against dormant stage of Mycobacterium tuberculosis H37Ra ATCC 25177 infected in human THP1 cells after 12 days by nitrate reductase assay; format: functional; settings: H37Ra ATCC 25177, 288 h; outline: as §3
[8] = Selectivity index, ratio of GI50 for human HeLa cells to MIC for active stage of Mycobacterium tuberculosis H37Ra ATCC 25177; format: toxicity, cell-based; settings: read-out: Selectivity Index; outline: as §1
[9] = system: Mycobacterium tuberculosis; experiment: Antitubercular activity against dormant stage of Mycobacterium tuberculosis H37Ra ATCC 25177 after 12 days by XTT reduction menadione assay; format: functional; settings: H37Ra ATCC 25177, 288 h
Outline: (§4)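 M. tuberculosis H37Ra (ATCC 25177), grown to log phase (OD 1.0) in M. pheli medium from -70°C stock, subcultured once before inoculation. Incubation 8 days (active) or 12 days (dormant). XRMA read-out as absorbance at 470 nm.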

[10] = Cytotoxicity against human THP1 cells assessed as growth inhibition by MTT assay; format: cell-based; settings: THP-1 cells; outline: as §2
[11] = Selectivity index, ratio of GI50 for human PANC1 cells to MIC for dormant stage of Mycobacterium tuberculosis H37Ra ATCC 25177 infected in human THP1 cells; format: toxicity, cell-based; settings: PANC-1 cells, read-out: Selectivity Index; outline: as §1
[12] = Selectivity index, ratio of GI50 for human HeLa cells to MIC for dormant stage of Mycobacterium tuberculosis H37Ra ATCC 25177 infected in human THP1 cells; format: toxicity, cell-based; settings: read-out: Selectivity Index; outline: as §1
[13] = Selectivity index, ratio of GI50 for human A549 cells to MIC for dormant stage of Mycobacterium tuberculosis H37Ra ATCC 25177; format: toxicity; settings: read-out: Selectivity Index; outline: as §1
[14] = Selectivity index, ratio of GI50 for human A549 cells to MIC for active stage of Mycobacterium tuberculosis H37Ra ATCC 25177 infected in human THP1 cells; format: toxicity, cell-based; settings: read-out: Selectivity Index; outline: as §1
[15] = Selectivity index, ratio of GI50 for human HeLa cells to MIC for active stage of Mycobacterium tuberculosis H37Ra ATCC 25177 infected in human THP1 cells; format: toxicity, cell-based; settings: read-out: Selectivity Index; outline: as §1
[16] = Selectivity index, ratio of GI50 for human A549 cells to MIC for active stage of Mycobacterium tuberculosis H37Ra ATCC 25177; format: toxicity; settings: read-out: Selectivity Index; outline: as §1
[17] = Cytotoxicity against human A549 cells assessed as growth inhibition by MTT assay; format: cell-based; outline: as §2
[18] = Selectivity index, ratio of GI50 for human PANC1 cells to MIC for active stage of Mycobacterium tuberculosis H37Ra ATCC 25177; format: toxicity; settings: PANC-1 cells, read-out: Selectivity Index; outline: as §1
[19] = system: Mycobacterium tuberculosis; experiment: Antitubercular activity against active stage of Mycobacterium tuberculosis H37Ra ATCC 25177 after 8 days by XTT reduction menadione assay; format: functional; settings: H37Ra ATCC 25177, 192 h; outline: as §4
[20] = Selectivity index, ratio of GI50 for human PANC1 cells to MIC for dormant stage of Mycobacterium tuberculosis H37Ra ATCC 25177; format: toxicity; settings: PANC-1 cells, read-out: Selectivity Index; outline: as §1

SMILES | selectivity ratio [1] | selectivity ratio [2] | GI50 [3] [µg/mL] | selectivity ratio [4] | MIC [5] [µg/mL] | GI50 [6] [µg/mL] | MIC [7] [µg/mL] | selectivity ratio [8] | MIC [9] [µg/mL] | GI50 [10] [µg/mL] | selectivity ratio [11] | selectivity ratio [12] | selectivity ratio [13] | selectivity ratio [14] | selectivity ratio [15] | selectivity ratio [16] | GI50 [17] [µg/mL] | selectivity ratio [18] | MIC [19] [µg/mL] | selectivity ratio [20]
CCCCCCCCCCCn1c(SCCCn2cnc3sc4c(c3c2=O)CCCC4)nc(-c2cc(OC)c(OC)c(OC)c2)c(C#N)c1=O | > 3 | > 3 | > 100 | > 3 | > 30 | > 100 | > 30 | > 3 | > 30 | > 100 | > 3 | > 3 | > 3 | > 3 | > 3 | > 3 | > 100 | > 3 | > 30 | > 3
COc1cc(-c2nc(SCCCn3cnc4sc5c(c4c3=O)CCCC5)n(Cc3ccccc3)c(=O)c2C#N)cc(OC)c1OC | 2 | 2 | 72.1 (≈ 110 µM) | > 3 | > 30 | 51.9 (≈ 79.1 µM) | > 30 | 2 | > 30 | > 100 | 2 | 2 | > 3 | > 3 | 2 | > 3 | > 100 | 2 | > 30 | 2
Cc1ccc(-c2nc(S)nc(O)c2C#N)cc1 | > 3 | 2 | 67.6 (≈ 278 µM) | 3 | > 30 | > 100 | > 30 | 2 | > 30 | 88.9 (≈ 365 µM) | > 3 | 2 | < 3 | < 3 | 2 | 3 | 86.7 (≈ 356 µM) | > 3 | > 30 | > 3
COc1cc(-c2nc(SCCCn3cnc4sc5c(c4c3=O)CCCC5)n(C)c(=O)c2C#N)cc(OC)c1OC | 1 | 3 | 70.7 (≈ 122 µM) | 4 | 26.9 (≈ 46.4 µM) | 24.8 (≈ 42.8 µM) | 21.5 (≈ 37.1 µM) | 3 | 26.1 (≈ 45 µM) | 89.7 (≈ 155 µM) | 1 | 3 | 4 | 4 | 3 | 3 | 95.7 (≈ 165 µM) | 1 | 27.9 (≈ 48.1 µM) | 1
COc1cc(-c2nc(SCCCn3cnc4sc5c(c4c3=O)CCCC5)[nH]c(=O)c2C#N)cc(OC)c1OC | 2 | 2 | 55.7 (≈ 98.5 µM) | 3 | 28.8 (≈ 50.9 µM) | 52.8 (≈ 93.3 µM) | 26.1 (≈ 46.1 µM) | 2 | 23.4 (≈ 41.4 µM) | 97.6 (≈ 173 µM) | 2 | 2 | 4 | 3 | 2 | 4 | 91.4 (≈ 162 µM) | 2 | 25.4 (≈ 44.9 µM) | 2
N#Cc1c(-c2ccc(O)cc2)[nH]c(=S)[nH]c1=O | 3 | 3 | 90.8 (≈ 370 µM) | 3 | > 30 | 89.1 (≈ 363 µM) | > 30 | 3 | > 30 | 93 (≈ 379 µM) | < 3 | < 3 | < 3 | < 3 | 3 | 3 | 87.4 (≈ 356 µM) | 3 | > 30 | < 3
CCCCCn1c(SCCCn2cnc3sc4c(c3c2=O)CCCC4)nc(-c2cc(OC)c(OC)c(OC)c2)c(C#N)c1=O | > 3 | 2 | 73 (≈ 115 µM) | > 3 | > 30 | > 100 | > 30 | 2 | > 30 | > 100 | > 3 | 2 | > 3 | > 3 | 2 | > 3 | > 100 | > 3 | > 30 | > 3
CCCCCCc1cc2c(=O)n(CCSc3nc(-c4cc(OC)c(OC)c(OC)c4)c(C#N)c(=O)[nH]3)cnc2s1 | 2 | 4 | 76.3 (≈ 131 µM) | 5 | 17.1 (≈ 29.4 µM) | 36.5 (≈ 62.7 µM) | 18.8 (≈ 32.3 µM) | 5 | 19.1 (≈ 32.8 µM) | 96.4 (≈ 166 µM) | 2 | 4 | 5 | 6 | 4 | 6 | 96.8 (≈ 166 µM) | 2 | 15.6 (≈ 26.8 µM) | 2
CCCCCCCc1cc2c(=O)n(CCSc3nc(-c4cc(OC)c(OC)c(OC)c4)c(C#N)c(=O)[nH]3)cnc2s1 | 6 | 4 | 75.4 (≈ 127 µM) | 6 | 11.1 (≈ 18.6 µM) | 72.6 (≈ 122 µM) | 13.6 (≈ 22.8 µM) | 7 | 17.1 (≈ 28.7 µM) | 88.1 (≈ 148 µM) | 5 | 6 | 5 | 7 | 7 | 7 | 79.7 (≈ 134 µM) | 7 | 11.1 (≈ 18.6 µM) | 4
CCCCCc1cc2c(=O)n(CCCSc3nc(-c4cc(OC)c(OC)c(OC)c4)c(C#N)c(=O)[nH]3)cnc2s1 | > 2 | 6 | 75.8 (≈ 130 µM) | > 10 | > 30 | 72.8 (≈ 125 µM) | 9.8 (≈ 16.8 µM) | 3 | 12.3 (≈ 21.1 µM) | > 100 | > 7 | 8 | > 8 | > 3 | 3 | > 3 | > 100 | > 2 | > 30 | > 6
COc1cc(-c2nc(SCCCn3cnc4sc5c(c4c3=O)CCCC5)n(Cc3c(F)c(F)c(F)c(F)c3F)c(=O)c2C#N)cc(OC)c1OC | > 3 | > 4 | > 100 | > 4 | > 30 | > 100 | 26.5 (≈ 35.5 µM) | > 3 | 28.3 (≈ 37.9 µM) | > 100 | > 4 | > 4 | > 4 | > 3 | > 3 | > 3 | > 100 | > 3 | > 30 | > 4
